These results are taken from ChEMBL document CHEMBL5344428, “Discovery, Crystallographic Studies, and Mechanistic Investigations of Novel Phenylalanine Derivatives Bearing a Quinazolin-4-one Scaffold as Potent HIV Capsid Modulators” (J Med Chem, 2023).

The target of series [1] is Human immunodeficiency virus type 1 reverse transcriptase (Human immunodeficiency virus 1) (UniProt Q72547). The conditions noted are these: dose 100.0 nM.
Series [2] concerns the target Structural capsid protein (Human immunodeficiency virus 1) (UniProt Q76129). Nature of the series: Binding affinity to HIV-1 NL4.3 monomeric capsid protein assessed as Koff by SPR analysis. The conditions noted are these: filed as modulator. The essentials: (§1)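 SPR binding of compound to monomeric or disulfide-stabilised hexameric HIV-1 CA NL4.3 protein; koff, residence time and KD derived from isotherms, monomer/hexamer ratio = KD monomer/KD hexamer. Triplicate, SD.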
A general note: In SPR one partner is held on a chip, and binding of the other changes the refractive index at the surface.

The subject of series [3] is Human immunodeficiency virus 1. Nature of the series: Antiviral activity against HIV1 NL4.3 infected in human U87.CD4.CXCR4 cells assessed as inhibition of late stage replication by measuring infection at 1 uM incubated for 48 hrs by microplate luminometer based single-round infection assay (reference value: 100.0 +/- 18.40%). The arrangement: scale not given: the % may be the effect or the level left. The format is functional.

Series [4] has as its system Human immunodeficiency virus 1. Briefly: Antiviral activity against HIV1 NL4.3 infected in human U87.CD4.CXCR4 cells assessed as inhibition of early stage replication by measuring infection at 1 uM incubated for 48 hrs by microplate luminometer based single-round infection assay (reference value: 100.0 +/- 30.99%). The arrangement: scale not given: the % may be the effect or the level left. It counts as functional.

The target of series [5] is Structural capsid protein (Human immunodeficiency virus 1) (UniProt Q76129). Nature of the series: Binding affinity to HIV-1 NL4.3 hexameric capsid protein assessed as Koff by SPR analysis. The conditions noted are these: filed as modulator. The essentials:
as §1

For series [6], the target named is T1, Structural capsid protein (Human immunodeficiency virus 1, UniProt Q76129). Nature of the series: Binding affinity to HIV-1 NL4.3 hexameric capsid protein assessed as dissociation constant by SPR analysis.
T1 sequence (Q76129 whole entry): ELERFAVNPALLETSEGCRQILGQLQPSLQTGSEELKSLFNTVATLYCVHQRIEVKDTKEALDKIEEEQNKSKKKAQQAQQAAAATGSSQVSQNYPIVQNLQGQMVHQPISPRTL
The subject of series [7] is Human immunodeficiency virus 1. Briefly: Selectivity ratio of Kd for HIV-1 NL4.3 monomeric capsid protein to Kd for HIV-1 NL4.3 hexameric capsid protein. The essentials:
as §1

For series [8], the system named is Human immunodeficiency virus 2. Briefly: Antiviral activity against HIV-2 ROD infected in human MT4 cells assessed as protection against virus induced cytopathic effect. The format is functional, organism-based. The conditions noted are these: Human immunodeficiency virus 2, ROD. The essentials: (§2)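 MT-4 cells were infected with HIV-1 IIIB or HIV-2 ROD, and cell viability was read by MTT. […] Each value was run in at least triplicate and averaged from at least three independent experiments.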
In general terms: Cytopathic effects are the visible damage that an infection or toxin causes in cultured cells.

For series [9], the target named is Structural capsid protein (Human immunodeficiency virus 1) (UniProt Q76129). Briefly: Binding affinity to HIV-1 NL4.3 monomeric capsid protein assessed as residence time by SPR analysis. As to conditions: filed as modulator. The essentials:
as §1

Series [10] concerns Human immunodeficiency virus 1. Briefly: Antiviral activity against HIV1 IIIB infected in human MT4 cells assessed as reduction in virus induced cytopathic effect measured after 5 days by MTT assay. The conditions noted are these: Human immunodeficiency virus 1, IIIB, MT4, 120 h. It counts as functional, organism-based. The essentials: as §2
The nature of series [11]: Metabolic stability in human liver microsomes assessed as intrinsic clearance at 1 uM incubated for 60 mins in presence of NADPH by LC-MS/MS analysis. It counts as ADME, Microsome. For orientation: Liver microsomes are vesicles of endoplasmic reticulum, rich in cytochrome P450 enzymes.
The nature of series [12]: Cytotoxicity against human MT4 cells assessed as reduction in cell viability incubated for 5 days by MTT assay. It counts as toxicity, cell-based. The conditions noted are these: MT4 cells, time 5 day. The essentials: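 Uninfected MT-4 cells were exposed to compound, and viability was read by the MTT method. […] Each value was run in at least triplicate and averaged from at least three independent experiments.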

Series [13] can be described thus: Metabolic stability in human liver microsomes assessed as half-life at 1 uM incubated for 60 mins in presence of NADPH by LC-MS/MS analysis. The format is ADME, Microsome.
In series [14] the target is T1, Structural capsid protein. Briefly: Competitive binding affinity to HIV-1 NL4.3 hexameric capsid protein assessed as inhibition of CPSF6 binding to capsid protein by SPR analysis.
For series [15], the system named is Human immunodeficiency virus 2. Nature of the series: Antiviral activity against HIV2 ROD infected in human MT4 cells assessed as reduction in virus induced cytopathic effect measured after 5 days by MTT assay. The format is functional, organism-based. As to conditions: Human immunodeficiency virus 2, ROD, MT4, 120 h. The essentials:
as §2

In series [16] the test system is Human immunodeficiency virus 1. Nature of the series: Antiviral activity against HIV-1 IIIB infected in human MT4 cells assessed as protection against virus induced cytopathic effect. As to conditions: Human immunodeficiency virus 1, IIIB. It counts as functional, organism-based. The essentials: as §2
Series [17] can be described thus: Metabolic stability in human liver microsomes assessed as parent compound remaining at 1 uM incubated for 60 mins in absence of NADPH by LC-MS/MS analysis. The format is ADME, Microsome. As to conditions: 1 h. The essentials: (§3)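 Human liver microsomes were used at a final 0.5 mg protein/mL, incubated 60 min with an NADPH regenerating system. The no-cofactor arm replaced NADPH with buffer. T1/2 came from linear regression of the kinetic data. CLint(mic) = (0.693/T1/2)/mg microsomal protein per mL. CLint(liver) was scaled by mg microsomal protein/g liver and g liver/kg body weight.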

Series [18] addresses Structural capsid protein (Human immunodeficiency virus 1) (UniProt Q76129). Briefly: Binding affinity to HIV-1 NL4.3 hexameric capsid protein assessed as residence time by SPR analysis. The conditions noted are these: filed as modulator. The essentials: as §1
Series [19] in a line: Metabolic stability in human liver microsomes assessed as parent compound remaining at 1 uM incubated for 60 mins in presence of NADPH by LC-MS/MS analysis. The format is ADME, Microsome. As to conditions: 1 h. The essentials:
as §3

The target of series [20] is T1, Structural capsid protein. Briefly: Binding affinity to HIV-1 NL4.3 monomeric capsid protein assessed as dissociation constant by SPR analysis.
The nature of series [21]: Metabolic stability in human liver assessed as intrinsic clearance at 1 uM incubated for 60 mins in presence of NADPH by LC-MS/MS analysis. The format is ADME, tissue-based. The conditions noted are these: read-out: CLH. The essentials: as §3

Sequence of Structural capsid protein (Human immunodeficiency virus 1) (Q76129 as listed by the source): as the sequence (Q76129 whole entry) above

By inhibition is commonly meant the share of the control response that was lost under treatment. In turn, `Cc1cc(/C=C/C#N)cc(C)c1Nc1ccnc(Nc2ccc(C#N)cc2)n1` returned an inhibition in series [1] of 50%.

As usually defined, the Kd is a measure of binding affinity in units of concentration. As a reminder, the EC50 is the concentration needed to bring the measured effect to its halfway point. A word on the CC50: it is the concentration at which the toxic effect on the cells reaches its halfway point. A word on the half-life: it is the time in which the quantity being followed falls by half. A word on the IC50: it is the point on the concentration scale where inhibition reaches its midpoint. As for `COc1ccc(N(C)C(=O)[C@H](Cc2ccccc2)NC(=O)Cc2c(C)[nH]c3ccccc23)cc1`, the K in series [2] came out at 1.58 s⁻¹; in series [5], 0.036 s⁻¹. The Activity in [3] is on record as 4.185%; in series [4], 0.07%. The dissociation constant Kd in series [6] was found to be 47 nM; in [20] it was 969 nM. In [7], the Selectivity ratio stood at 20.6. The concentration giving a half-maximal response (EC50) in series [8] was 4160 nM; in series [10] it was 800 nM; in series [15] it was 2220 nM; in series [16] it was 750 nM. Further, the TIME in [9] worked out at 0.000183 h; in series [18] it was 0.00772 h. In [11] (microsomes, 1 h, 1 µM), the CLH amounted to 2114.6 µL/min/mg. Further, the 50% cytotoxic concentration (CC50) at 120 h in [12] was more than 32300 nM. Also, in [13] (liver microsomes), the half-life at 1 µM came out at 42 s. For the same compound, the IC50 in series [14] came to 26.6 nM. For the same compound, the values for the Stability in [17] and in [19] were 106.1% and 0%, respectively.

For the compound `O=C(O)Cc1ccccc1Nc1c(Cl)cccc1Cl` [DICLOFENAC], the CLint scaled at 1 µM in series [21] turned out to be 280 mL/min/kg.

For the compound `COc1ccc(N(C)C(=O)[C@H](Cc2ccccc2)NC(=O)CN2CCN(S(=O)(=O)c3ccc(N)cc3)CC2=O)cc1`, the K was found to be 13.4 s⁻¹ in series [2] and 2.04 s⁻¹ in [5]. Besides, the Activity in series [3] turned out to be 0.807%; in [4], 0.092%. Also, the CLint scaled at 1 µM in [21] amounted to 309 mL/min/kg. Also, the EC50 came to 30 nM in [8], 280 nM in series [10], 30 nM in series [15] and 280 nM in series [16]. For the same compound, the TIME in series [9] stood at 1.67e-05 h; in series [18] it was 0.000133 h. Further, in [11] (liver microsomes, read-out: CLH), the microsomal CLint at 1 µM is 344 µL/min/mg. Besides, the t1/2 in [13] (microsomes, 1 h, 1 µM) worked out at 240 s. In addition, the Stability in series [17] was 113.3%; in series [19] it was 0%.
